Measured values reported in PubChem BioAssay.
Values without a mark were called inactive. Results filed as inconclusive are left out. Calls of active or inactive are those of the source.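 The calls were made as follows, unless noted: active = RAM network inhibition above 8.4% in each of two replicates, 3 SD over the compound average; inconclusive = above 8.4% inhibition in only one replicate; inactive = 8.4% inhibition or less in each replicate.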

Columns and labels:
[1] = OD615 S. cerevisiae growth inhibition, permissive medium, pilot counter-assay, permissive growth control for S. cerevisiae lifespan shortening project (AID 705;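 active = growth inhibition above 25% in both replicates, a cutoff set 3 SD above the mean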); details: OD615, 24 h, at 10 µM, stronger effect = higher value
In short: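 assay system = Saccharomyces cerevisiae strain carrying genetically modified DeaD replicative-lifespan system | medium = SC raffinose/galactose permissive medium | dosing = 10 µM single dose, 0.25% DMSO | schedule = 24 h compound exposure at 30 °C after 4 h pre-growth | measured by = OD at 615 nm | read-out basis = growth inhibition from lowered OD615 after 24 h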

[2] = Restrictive medium S. cerevisiae growth inhibition, OD615, pilot screen of yeast lifespan reduction project, restrictive growth control (AID 706;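 active = growth inhibition above a set limit, 3 SD over mean compound inhibition, in both replicates, cut at about 43% in these data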;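 also: modified DeaD lifespan yeast strain shifted to restrictive glucose medium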); details: OD615, 48 h, at 10 µM, stronger effect = higher value
In short: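 Buffer or medium: CSMM-D glucose medium. Material: genetically modified Saccharomyces cerevisiae, DeaD replicative lifespan assay strain. Times: 48 h compound exposure at 30 °C. Measured by: optical density at 615 nm.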

[3] = viability gain of MRP-1-high H69AR cells under doxorubicin, pilot screen, MRP-1 activator project, CellTiter-Glo, duplicate (AID 807;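 active = viability increase at or above a cutoff of the median across tested compounds plus 3 SD, cut at about 8.5% in these data, passing the limit was not always enough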;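 also: compound pretreatment 18-22 h then 72 h combined with doxorubicin; 0% = doxorubicin alone and 100% = vehicle without doxorubicin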); details: H69AR viability with doxorubicin, CellTiter-Glo luminescence; at 10 µM; stronger effect = higher value
[4] = growth suppression of beta-catenin knockout HCT116, pilot screen, human colon tumor cells (AID 823;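 active = cell viability at or below a set limit in both duplicate runs, the limit being the all-compound median minus 4 SD, cut at about 23% in these data, passing the limit was not always enough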;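 also: 0% = wells killed by 20 µM Hyamine and 100% = untreated DMSO cell wells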); details: CellTiter-Glo, 60 h, at 10 µM, stronger effect = lower value
[5] = growth suppression of PTEN-deleted HCT116, pilot screen, cell-based, HCT116 clonal line, CellTiter-Glo (AID 824;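 active = viability at or below 27.92% in each of two runs, the all-compound median minus 4 SD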;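 also: 0% = 20 µM Hyamine control and 100% = vehicle cell control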); details: 60 h, at 10 µM, stronger effect = lower value
[6] = inhibitors of the yeast RAM network, pilot screen, dse1pr::URA3 reporter, 5-FOA selection (AID 869;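 active = inhibition over a set limit, the all-compound mean plus 3 SD, in both replicate runs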;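 also: 0% = DMSO wells with no growth and 100% = 10 µM 1-NA-PP1 with full growth; RAM network block rescues cells from 5-FOA so hits raise OD615 growth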); details: S. cerevisiae dse1pr::URA3 5-FOA growth, OD615, 2 d; at 10 µM; stronger effect = higher value; strain carries analog-sensitive mutant Cbk1 kinase
[7] = RAM signaling pathway blockade in yeast – S. cerevisiae, Pdr1DBD-CYC8 efflux-inhibited sensitized strain, primary screen (AID 1298);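 also: 0% = DMSO untreated cells without growth and 100% = 10 µM 1-NA-PP1 full growth; higher means more yeast growth rescued from 5-FOA killing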; details: S. cerevisiae cbk1-as DSE1-URA3 strain, 5-FOA growth OD615, 2 d; at 50 µM; stronger effect = higher value

Row | SMILES | growth inhibition [1] [%] | growth inhibition [2] [%] | viability increase [3] [%] | viability [4] [%] | viability [5] | inhibition [6] [%] | RAM network inhibition [7] [%]
1 | COc1ccc(CN2CCNC(=O)C2CC(=O)O)c(OC)c1 (configuration not stated) | -18.7 | -24 | -2.1 | 105 | 93.1% | 2.47 | 1.42
2 | O=C(NC1CCCCCCC1)c1cnccn1 | 0.775 | 10.4 | -0.43 | 103 | 93.7% | 1.72 | 1.71
3 | CN(C)S(=O)(=O)N1CCC(Cc2ccccc2)CC1 | -9.73 | 3.98 | -0.78 | 85.3 | 85% | -0.275 | 1.8
4 | CC(=O)NC(CCS(C)(=O)=O)C(=O)Nc1cc(Cl)ccc1Cl (configuration not stated) | -14.6 | -17.2 | 0.37 | 105 | 92% | 2.08 | 2.67
5 | CCC(C)NC(=O)c1c(-c2cc(Cl)c(OC)c(Cl)c2)noc1C (configuration not stated) | -15 | -11.9 | 0.42 | 96.7 | 93% | 0.895 | 5.69
6 | CCOCCCNC(=O)C(c1ccc(OC)cc1)N(Cc1ccc2c(c1)OCO2)C(=O)CNC(C)=O (configuration not stated) | -6.78 | 3.73 | 2.19 | 104 | 107% | 1.34 | 4.4
7 | CCc1cc2c(=O)c(-c3nc4ccccc4[nH]3)coc2c(CN2CCCC(C)C2)c1O (configuration not stated) | -3.79 | 12.3 | -0.47 | 103 | 92.8% | -0.17 | 0.56
8 | Cc1ccc(-c2nn3c(C)nnc3s2)cc1NC(=O)COc1ccc(Cl)cc1 | -4.13 | 25.3 | -1.1 | 93.8 | 90.8% | 2.17 | 6.41
9 | Cc1nn(C)c(C)c1S(=O)(=O)N(CC(=O)NCc1ccco1)c1ccc(C(C)C)cc1 | -10.3 | -2.95 | -5.76 | 96.8 | 97.3% | -0.17 | 7.88
10 | CSC1=C(C#N)C(c2ccc(C(C)C)cc2)CC(=O)N1 (configuration not stated) | -4.75 | -18.3 | 0.04 | 99.6 | 91% | 2 | 1.87
11 | Cc1ccc(C)c(NC(=O)CSc2nnc(-c3ccccc3)n2N)c1 | -4.36 | -8.22 | -1.93 | 109 | 90.1% | 1.5 | 3.95
12 | O=C(O)C1CC=CCC1C(=O)Nc1cccc(Cl)c1Cl (configuration not stated) | -8.95 | -11.1 | -1.82 | 99.6 | 101% | 3.07 | 0.21
13 | CCOC(=O)C1CCN(c2cc(=O)n(Cc3ccc(F)cc3)c(=O)[nH]2)CC1 | -11 | -17.4 | -0.81 | 96.8 | 88.5% | 3.19 | 5.11
14 | COc1ccc(Cl)cc1C(=O)N(Cc1nc(-c2cccc(C)c2)no1)C(C)C | -18.4 | -10.7 | 0.87 | 58.8 | 57.6% | 2.31 | 8.49
15 | c1ccc(-c2ccc(-c3nc(-c4cccnc4)no3)cc2)cc1 | 16.4 | 20 | -0.01 | 80.8 | 89.3% | 0.455 | -0.01
16 | O=C(c1nnc(Cc2ccc(Cl)cc2)o1)N1CCOCC1 | -7.58 | 1.76 | -0.86 | 105 | 107% | 1.23 | 0.99
17 | Cc1ccc(S(=O)(=O)NC2OC(=O)C(Cl)=C2Cl)cc1 (configuration not stated) | -17.3 | 10.1 | -3.7 | 86.4 | 104% | 0.495 | 2.08
18 | Cc1ccc(S(=O)(=O)Cc2ccc(C(=O)N3CCN(c4ccc(F)cc4)CC3)o2)cc1 | -9.22 | -15.2 | -6.28 | 33 | 23.3% (active) | 0.575 | 4.81

Row | SMILES | growth inhibition [1] [%] | growth inhibition [2] [%] | viability increase [3] [%] | viability [4] [%] | viability [5] | inhibition [6] [%] | RAM network inhibition [7] [%]
19 | Cc1cc(Nc2cc(F)ccc2C)n2nc(C)nc2n1 | -12.4 | -7.35 | -2.3 | 105 | 95% | 1.03 | 6.29
20 | Cc1nc2ccc(N)cc2s1 | -15.7 | -13.4 | -2.73 | 109 | 112% | 0.07 | 1.25
21 | O=C(NCC1OCCc2ccccc21)c1ccco1 (configuration not stated) | -13.7 | -8.18 | -3.72 | 94.5 | 96.5% | 1.16 | 6.11
22 | C=CCOn1c(=O)c(C)[n+]([O-])c2ccccc21 | -11.6 | -14.3 | -0.5 | 105 | 98.2% | -0.085 | 5.63
23 | O=C(Cn1cnc2ccccc2c1=O)N(Cc1ccco1)c1ccc(O)cc1 | -4.45 | -19.6 | -1.76 | 92 | 89.8% | 0.94 | -0.26
24 | Cc1nc(N2CCN(C(=O)c3ccco3)CC2)c2c3c(sc2n1)CCC3 | -10.5 | 5.55 | -1.12 | 79.8 | 83% | 1.16 | 5
25 | Cc1ccc(O)c(C(=O)c2cnn(C(=O)Cc3csc(C)n3)c2)c1 | -1.97 | 1.6 | -0.48 | 98.9 | 88.3% | -0.5 | -1.67
26 | COc1cc(CC(=O)O)c(C(C)=O)cc1OC | 0.26 | 0.155 | -1.29 | 100 | 102% | 0.365 | -0.36
27 | Cc1ccc2c(c1)c1c(n2CC(O)CN2C(=O)CNC2=O)C(=O)CCC1 (configuration not stated) | 3.38 | 7.05 | 4.52 | 101 | 101% | 1.74 | 3.57
28 | O=S(=O)(NCC(c1cccnc1)N1CCN(c2ccc(F)cc2)CC1)c1cccs1 (configuration not stated) | -0.1 | -0.165 | -1.56 | 87.9 | 86.8% | 2.22 | 3.87
29 | CC1CCN(c2nc(-c3ccncc3)nc3ccccc23)CC1 | 6.84 | -2.73 | -5.28 | 40.4 | 58.7% | 0.745 | 5.56
30 | CC(C)(C)c1nc(CN2CCCCC2)cc(CN2CCCCC2)c1O | -13.8 | -12.6 | -5.26 | 70.8 | 76.2% | 0.505 | 1.19
31 | O=C(Cc1cccs1)N1CCN(c2ccccn2)CC1 | -2.47 | -11.1 | -0.45 | 93.5 | 98% | 0.735 | 2.55
32 | O=C(Cn1cc2c(n1)CCCCC2)Nc1ccc(F)cc1F | -4.89 | 4.12 | 0.49 | 104 | 97% | 0.55 | 2.75
33 | O=C1NC(c2ccco2)Nc2sc3c(c21)CCN(Cc1ccccc1)C3 (configuration not stated) | 4.68 | 17.8 | -3.01 | 103 | 94% | 1.84 | 3.69
34 | CCn1c(/C=N/n2cnnc2)nc2ccccc21 | -6.04 | -5.67 | -0.75 | 96.8 | 92.8% | 1.56 | -0.99
35 | Cc1ccc(NC(=O)CCNS(=O)(=O)c2cccc3nonc23)cc1 | -4.17 | -8.23 | -1.47 | 105 | 95.5% | 0.755 | 4.98
36 | Cc1ccccc1S(=O)(=O)Cc1ccc(C(=O)N2CCN(C3CCCCC3)CC2)o1 | -9.92 | -5.71 | -1.48 | 95.1 | 89.6% | 0.385 | 4.62
